Results on 38 variants are retold here after the RNAGym collection of RNA variant scans (doi:10.1126/science.aae0568).

B1: tRNA (parent)
chain: GUUCCGUUGGCGUAAUGGUAACGCGUCUCCCUCCUAAGGAGAAGACUGCGGGUUCGAGUCCCGUACGGAACG

This sample holds only a part of the variants without activity.

Variants of B1 are the subject of the series. As to the kind of experiment: yeast fitness relative to wild type (ratio to wild type); higher = fitter; tRNA-Arg(CCU), competitive growth, 37 C, YPD. The method, boiled down:
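Changes in genotype frequencies gave Darwinian fitness relative to wild type. Frequencies were read by 100-nucleotide paired-end sequencing of gene amplicons before and after pooled Saccharomyces cerevisiae strains, carrying tRNA-Arg(CCU) gene variants at the native locus, were competed in YPD at 37°C for 24 hours in six replicates. A genotype was kept only with ≥ 100 starting reads, and estimates < 0.5 were set to 0.5.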
Take GUUCAGUUGGCGUAAUGGUUUCGCGUCUCCCUCGUAAGGAGAAGACUGCGGGUUCGAGUCCCGUGCAGAACG [C5A A20U A21U C34G A65G G67A]: the yeast fitness is at most 0.5.
Next, GUUCAGUUGGCGUAAUGGUACCGCGUCUCCCUCCUAAGGAGAUGAGUGCGGGUUCGAGUCCCGUACGGAACG [C5A A21C A43U C46G]: 0.541.
Regarding GUUCAGUUGGCGUAGUGGUAACGCGUCUCCCUCUUAAGGCGAAGACUGCGGGUUCAAGUCCCAUACGGAACG [C5A A15G C34U A40C G56A G63A], the yeast fitness was at most 0.5.
Regarding GUUCAGUUGGCGUAAUGGUCACGCGUCUCCCUCCUGAGGAGAAGACUGCGGGUUCGAGUCCCGUACGGAACG [C5A A20C A36G], the yeast fitness was determined as 0.626.
In the case of GUUCAGUUGGCGUAGUGGUAACGCGUCUCCCUACUAAGGAGAAGACUGCGGGUUCGAGUCCCGUACGGAACG [C5A A15G C33A], the yeast fitness is at most 0.5.
Take GUUCAGUUGGCGUAUUGGUAACGGGUCUCCCUCCUAAGGAGAAGACUGCGGGUUCGAGUCCCGUACGGAACG [C5A A15U C24G]: the yeast fitness is at most 0.5.
Then GUUCAGUUGGCGUAAUGGUCAAGCGUCUCCCUCCUCAGGAGAAGACUGCGGGUUCGAGUCUCGUACGGAACG [C5A A20C C22A A36C C61U], with 0.531.
As to GUUCAGUUGGCGUUAUGGUAACGCGUCUCCCUCCUAAGGAGAAGACUGCGGAUUCGAGUCCCGUACGGAACG [C5A A14U G52A], the yeast fitness was 0.603.
Then GUUCAGUUGGCGUAAUGGUGACGCGUCUCACUCCUAAGGUCAAGACUGCGGGUUCGAGUCGCCUACGGAACG [C5A A20G C30A A40U G41C C61G G63C], with 0.565.
On to GUUCAGUUGGCGUAAUGGUUACGCGUCUCCCUCCUAAGGAGAAGACUGCGGGUUCGAGUCCCGUGCGGAACG [C5A A20U A65G], for which the yeast fitness amounted to 0.591.
In the case of GUUCAGUUGGCGUAGUGGUAACGGGUCUUCCUCGCAAGGAGAAGAGUGCGGGUUCGAGUCCCGUACGGAACG [C5A A15G C24G C29U C34G U35C C46G], the yeast fitness came to 0.527.
On to GUUCAGUUGGCGUAAUGGUUACGCGUCUCCCUCCUGAGGAGAAGACUGCGGGUUCGAGUCCCGUACGGAACG [C5A A20U A36G], for which the yeast fitness was at most 0.5.
Regarding GUUCAGUUGGCGUAGUGCUAACGCGUCUACCUCCUAAGGAGAAGACUGCGGGUACGAGUCCCGUCCGGAACG [C5A A15G G18C C29A U54A A65C], the yeast fitness was at most 0.5.
Turning to GUUCAGUUGGCGUAAUGGUAACGCGUCUCCCUCCUAAGGAGAAGACUGCGGGUUCGAGUCCCGUACGGAACG [C5A], the yeast fitness stood at 0.995.
Turning to GUUCAGUUGGCGUGAUGGUAACGAGUCUCCCUCCUAAGGAGAAGACUGCGGGUUCGAGUCCCAUACGGUACG [C5A A14G C24A G63A A69U], the yeast fitness was at most 0.5.
Regarding GUUCAGUUGGCGUCAUGGUAACGCGUCUCCCUCCUGAGCAGAAGAAUGCGGGUUCGAGUCCCGUCCGGAACG [C5A A14C A36G G39C C46A A65C], the yeast fitness was at most 0.5.
For the variant GUUCAGUUGGCGUGAUGGUAAGGCGUCUCCCUCCUAAGGAGAAGACUGCGGGUUCGAGUCCGGUACGGAACG [C5A A14G C22G C62G], the yeast fitness was at most 0.5.
GUUCAGUUGGCGUUAUGGUACCGCGUCUCCCUCCUAAGGAGACGACUGCGGGUUCGAGUCCCGUACGGAACG [C5A A14U A21C A43C]: the yeast fitness was determined as 0.595.
Regarding GUUCAGUUGGCGUAUUGGUAACGCGUCUCCCUCCUAAGGAGAAGACUGCGGGUUCGAGUCCCGUACGGAACG [C5A A15U], the yeast fitness came to 0.626.
Then GUUCAGUUGGCGUAGUGGUAACGCGUCUCCCUCCUAAGGAGAAGACUGCGGGUUCGAGUCCCGUACGGAACG [C5A A15G], with 0.779; and GUUCAGUUGGCGUCAUGGUAACGCGUCUCCCUCCUAAGGAGAAGACUGCGGGUUCGAGUCCCGUACGAAACG [C5A A14C G68A], with at most 0.5.
Consider GUUCAGUUGGCGUCAUGGUAACAGGUCUCCCUCCUUAGGAGAAGACUGCGGGUUCGAGUCCCAUACGAAACG [C5A A14C G23A C24G A36U G63A G68A], for which the yeast fitness turned out to be 0.579.
Take GUUCAGUUGGCGUAGUGGUAACGCGUCUCCCUUCUAAGGAGAACACUGCGGGUUCGAGUCCCGUACGGAACG [C5A A15G C33U G44C]: the yeast fitness is at most 0.5.
For the variant GUUCAGUUGGCGUAAUGGUUACGCGUCUCCCUCCUAAGGAGAAGACUGCGGGUUUGAGUCUCGUGCGGAACG [C5A A20U C55U C61U A65G], the yeast fitness was at most 0.5.
Consider GUUCAGUUGGCGUAUUGGUAACGCGUCUCCGUCCUAAGAAGAAGACUGCGGGUUCGAAUCCCGUACGGAACG [C5A A15U C31G G39A G58A], for which the yeast fitness was at most 0.5.
In the case of GUUCAGUUGGCGUAAUGGUUACGCGUCUCCGUCCUAAGGAGAAGACUGCGGGUUCGAAUCCUGUACGGCACG [C5A A20U C31G G58A C62U A69C], the yeast fitness was at most 0.5.
With GUUUCGUUGGCGUAAUGGUAACGCGUCUCCCUCCUAAGGAGAAGACUGCGGGUUCGAGCCCCGUACGGCACG [C4U U59C A69C], the yeast fitness was 0.772.
As for GUUCAGUUGGCGUGAUGGUAACGCGUCUCCCUCCUAAGGAGAUGACUGCGGGUUCGAGUCCCGUACGGAACG [C5A A14G A43U], the yeast fitness is at most 0.5.
On to GUUCAGUUGGCGUCGUGGUAACGCGUCUCCCUCCUAAGGAGAAGACUGCGGGUUCGACUUCCGUAGGGAACG [C5A A14C A15G G58C C60U C66G], for which the yeast fitness is at most 0.5.
On to GUUCAGUUGGCGUACUGGUAACGCGUCUCACUCCUAAGGAGUAGACUGCGGGUUUGAGUCCCGUAAGGAACG [C5A A15C C30A A42U C55U C66A], for which the yeast fitness was at most 0.5.
Then GUUCAGUUGGCGUACUGGUAACGCGUCUCCCUCCUAAGGAGAAGACUGCGGGUUCGAGUCCCGUACUGAACG [C5A A15C G67U], with 0.526.
Next, GUUCAGUUGGCGUAAUGGUCACGAGUCUCCCUCCUAAGGAGAAGACUGCGGGUUCGAGUCCCGUACGGAACG [C5A A20C C24A]: 0.575; GUUCAGUUGGCGUAGUGGUAACGCGUCUCCCUACUAAGGAGAAGACUGCGGGUUCGAGUCUCGUACGGAACG [C5A A15G C33A C61U]: 0.531.
GUUCAGUUGGCGUACUGGUAACGCGUCUCCCUCCUAAGGAGAAGACUGCGGGUUCGAGUCCCGUACGGUACG [C5A A15C A69U]: the yeast fitness stood at 0.552.
For the variant GUUCAGUUGGCGUACUGGUAACGCGUCUCCCUCCUAAGGAGAAGACUGCGGGUUCGAGUCCCGUAUGGAACG [C5A A15C C66U], the yeast fitness was at most 0.5.
Consider GUUCAGUUGGCGUAUUGGUAACGCGUCUCCCUCCUAACAAGACGACUGCGGGUUCGAGUGCCGUCCGGAACG [C5A A15U G38C G39A A43C C60G A65C], for which the yeast fitness is at most 0.5.
Take GUUCAGUUGGCGUGAUGGUUACGCGUCUCCCUCCUACGGAGAAGACUGAGGGUUCGAGUCCCGUAAGGAACG [C5A A14G A20U A37C C49A C66A]: the yeast fitness was at most 0.5.
As for GUUCAGUUGGCGUGAUGGUAACGAGUCUCCCUCCUAAGGAGAAGACUGCGGGUUCGAGUCCCGUACGGAACG [C5A A14G C24A], the yeast fitness came out at 0.565.
